According to ChEMBL document CHEMBL1136109, “Polymer-assisted solution-phase (PASP) parallel synthesis of an alpha-ketothiazole library as tissue factor VIIa inhibitors” (Bioorg Med Chem Lett, 2003):

Columns and labels:
[1] = biological target: Thrombin and coagulation factor VII (Homo sapiens) (UniProt P00734+P08709); experiment: Selectivity ratio for tissue factor VIIa and thrombin (IIa); format: protein assay
Coagulation factor VII = biological target: T1, Coagulation factor VII (Homo sapiens, UniProt P08709); experiment: Inhibition of tissue coagulation factor VII
T1 sequence (P08709 whole entry): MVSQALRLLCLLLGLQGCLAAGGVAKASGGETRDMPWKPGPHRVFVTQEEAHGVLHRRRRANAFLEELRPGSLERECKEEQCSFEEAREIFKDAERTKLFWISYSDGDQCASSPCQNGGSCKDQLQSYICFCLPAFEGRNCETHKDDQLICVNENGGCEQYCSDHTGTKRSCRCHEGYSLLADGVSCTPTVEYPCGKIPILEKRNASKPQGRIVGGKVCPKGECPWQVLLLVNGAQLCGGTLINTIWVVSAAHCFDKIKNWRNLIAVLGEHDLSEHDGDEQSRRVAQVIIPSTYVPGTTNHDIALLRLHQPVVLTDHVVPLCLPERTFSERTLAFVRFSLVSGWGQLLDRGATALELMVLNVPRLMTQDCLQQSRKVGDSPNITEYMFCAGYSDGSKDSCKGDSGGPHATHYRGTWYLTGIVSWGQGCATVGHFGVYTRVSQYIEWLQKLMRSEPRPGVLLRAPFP
Procedure, shortened: (§1)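 Chromogenic enzyme assays: factor Xa, thrombin (IIa), or tissue factor/VIIa complex, each with its own specific chromogenic substrate. Activity was followed as the rise in absorbance at 405 nm from released p-nitroaniline as substrate was cleaved. Inhibition was taken as the reduced change in absorbance and expressed as IC50.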

Prothrombin = Prothrombin (Homo sapiens, UniProt P00734); experiment: Inhibitory activity against thrombin (IIa); procedure, shortened: as §1
Coagulation factor X = Coagulation factor X (Homo sapiens, UniProt P00742); experiment: Inhibition of coagulation factor X; procedure, shortened: as §1
Chain of Coagulation factor X (P00742 41-179 limits assumed): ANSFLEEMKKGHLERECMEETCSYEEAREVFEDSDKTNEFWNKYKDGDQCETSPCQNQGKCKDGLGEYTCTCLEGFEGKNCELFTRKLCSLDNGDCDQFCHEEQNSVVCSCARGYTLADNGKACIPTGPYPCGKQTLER
Chain of Coagulation factor X (P00742 235-488 limits assumed): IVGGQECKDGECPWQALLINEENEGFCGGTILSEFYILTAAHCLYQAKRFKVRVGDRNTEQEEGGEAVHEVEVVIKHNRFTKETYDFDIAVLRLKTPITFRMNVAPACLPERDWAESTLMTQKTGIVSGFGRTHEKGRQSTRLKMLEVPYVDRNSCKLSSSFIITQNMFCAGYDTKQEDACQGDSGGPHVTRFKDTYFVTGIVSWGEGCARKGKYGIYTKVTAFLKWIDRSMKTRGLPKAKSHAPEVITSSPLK

| Compound | Ratio [1] | IC50 (Coagulation factor VII) | IC50 (Prothrombin) | IC50 (Coagulation factor X) |
| --- | --- | --- | --- | --- |
| N#Cc1ccc(C[C@H](NC(=O)[C@@H](Cc2ccccc2)NS(=O)(=O)Cc2ccccc2)C(=O)N[C@@H](CCCNC(=N)N)C(=O)c2nccs2)cc1 | 147 | 340 nM | 50000 nM | 900 nM |
| Cc1ccccc1C[C@H](NC(=O)[C@@H](Cc1ccccc1)NS(=O)(=O)Cc1ccccc1)C(=O)N[C@@H](CCCN=C(N)N)C(=O)c1nccs1 | 90 |  |  |  |
| N=C(N)NCCC[C@H](NC(=O)[C@H](Cc1cccc(C(F)(F)F)c1)NC(=O)[C@@H](Cc1ccccc1)NS(=O)(=O)Cc1ccccc1)C(=O)c1nccs1 | 106 | 800 nM | 84900 nM | 1000 nM |
| Cc1cccc(C[C@H](NC(=O)[C@@H](Cc2ccccc2)NS(=O)(=O)Cc2ccccc2)C(=O)N[C@@H](CCCN=C(N)N)C(=O)c2nccs2)c1 | 71 |  |  |  |
| CC[C@@H](C)[C@H](NC(=O)[C@@H](Cc1ccccc1)NS(=O)(=O)Cc1ccccc1)C(=O)N[C@@H](CCCN=C(N)N)C(=O)c1nccs1 | 64 |  | 19300 nM | 380 nM |
| N=C(N)NCCC[C@H](NC(=O)[C@H](Cc1ccc(F)c(F)c1)NC(=O)[C@@H](Cc1ccccc1)NS(=O)(=O)Cc1ccccc1)C(=O)c1nccs1 | 70 | 160 nM | 11200 nM | 210 nM |
| NC(N)=NCCC[C@H](NC(=O)[C@H](Cc1cccnc1)NC(=O)[C@@H](Cc1ccccc1)NS(=O)(=O)Cc1ccccc1)C(=O)c1nccs1 |  | 200 nM | 100000 nM | 290 nM |

Results, then the molecule that gave them:

| Ratio [1] | IC50 (Coagulation factor VII) | IC50 (Prothrombin) | IC50 (Coagulation factor X) | Compound |
| --- | --- | --- | --- | --- |
| 75 | 200 nM | 15000 nM | 250 nM | N=C(N)NCCC[C@H](NC(=O)[C@H](Cc1cccc(F)c1)NC(=O)[C@@H](Cc1ccccc1)NS(=O)(=O)Cc1ccccc1)C(=O)c1nccs1 |
| 63 | 230 nM | 14600 nM | 270 nM | N=C(N)NCCC[C@H](NC(=O)[C@H](Cc1cccc(Cl)c1)NC(=O)[C@@H](Cc1ccccc1)NS(=O)(=O)Cc1ccccc1)C(=O)c1nccs1 |
| 95 | 42 nM | 4000 nM | 27 nM | N=C(N)NCCC[C@H](NC(=O)[C@H](Cc1ccccc1)NC(=O)[C@@H](Cc1ccccc1)NS(=O)(=O)Cc1ccccc1)C(=O)c1nccs1 |
| 58 |  |  |  | N=C(N)NCCC[C@H](NC(=O)[C@H](CC(N)=O)NC(=O)[C@@H](Cc1ccccc1)NS(=O)(=O)Cc1ccccc1)C(=O)c1nccs1 |
| 500 |  |  |  | N=C(N)NCCC[C@H](NC(=O)[C@H](Cc1cccnc1)NC(=O)[C@@H](Cc1ccccc1)NS(=O)(=O)Cc1ccccc1)C(=O)c1nccs1 |
|  | 170 nM | 12000 nM | 160 nM | Cc1cccc(C[C@H](NC(=O)[C@@H](Cc2ccccc2)NS(=O)(=O)Cc2ccccc2)C(=O)N[C@@H](CCCNC(=N)N)C(=O)c2nccs2)c1 |
|  | 1030 nM | 60000 nM | 2100 nM | NC(=O)C[C@H](NC(=O)[C@@H](Cc1ccccc1)NS(=O)(=O)Cc1ccccc1)C(=O)N[C@@H](CCCN=C(N)N)C(=O)c1nccs1 |
| 69 | 1450 nM | 100000 nM | 2400 nM | N#CC[C@H](NC(=O)[C@@H](Cc1ccccc1)NS(=O)(=O)Cc1ccccc1)C(=O)N[C@@H](CCCNC(=N)N)C(=O)c1nccs1 |
| > 333 | 90 nM | > 30000 nM | 210 nM | N=C(N)NCCC[C@H](NC(=O)[C@H](Cc1ccccc1F)NC(=O)[C@@H](Cc1ccccc1)NS(=O)(=O)Cc1ccccc1)C(=O)c1nccs1 |
|  | 240 nM | 21700 nM | 330 nM | Cc1ccccc1C[C@H](NC(=O)[C@@H](Cc1ccccc1)NS(=O)(=O)Cc1ccccc1)C(=O)N[C@@H](CCCNC(=N)N)C(=O)c1nccs1 |
